≈ marks a conversion by molar mass, not a printed value.

For assay [1], the system named is COLO 205. Kind of assay: Induction of apoptosis in human COLO205 cells at 3.5 ug/ml after 24 hrs by propidium iodide and annexin V staining method (reference value: 14.3%). In kind it is functional.
The subject of assay [2] is COLO 205. Put plainly: Induction of mitochondrial membrane permeabilization in human COLO205 cells at 3.5 ug/ml by JC1 dye based staining method (reference value: 14%). The assay is classed as functional.
Assay [3] deals with COLO 205. Kind of assay: Induction of apoptosis in human COLO205 cells assessed as caspase-3 activation at 3.5 ug/ml by FLICA staining based method. The assay is classed as functional. Put shortly:
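COLO-205 cells treated as in the annexin assay (24 h exposure); cells harvested and stained with fluorescent labelled caspase inhibitors (FLICA) for active caspase 3/7; read as percent of cells with active caspase; triplicate runs.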

Assay [4] is described as follows: Cytotoxicity against human CCL229 cells after 3 days by MTT assay. As to conditions: CCL229, 72 h. The assay is classed as functional, cell-based. Put shortly:
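CCL-229 colon cancer cells grown in F12K medium (2 mM L-glutamine, 1500 mg/L sodium bicarbonate), seeded at 10,000 cells/well. Compounds added at final 5–500 µg/mL. Incubation 3 days at 37°C, humidified 5% CO2. Viability read by MTT. IC50 is the concentration giving 50% viability, taken from dose-response curves. Triplicate, mean ± SEM.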

Assay [5] relates to COLO 205. Put plainly: Induction of mitochondrial membrane permeabilization in human COLO205 cells at 7.4 ug/ml by JC1 dye based staining method (reference value: 14%). The assay is classed as functional. Put shortly:
(§1)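 COLO-205 cells, 1×10^6 per sample, exposed under the same conditions and controls as the annexin assay (camptothecin, DMSO). Then labelled with JC-1 at 200 μg/ml and scored for % cells with permeabilized mitochondrial membranes. Triplicate.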

For assay [6], the target named is Nuclear factor NF-kappa-B complex (Homo sapiens) (UniProt Q00653+P19838+Q04206). Kind of assay: Inhibition of TNFalpha-induced nuclear factor-kappa-B (unknown origin) expressed in HEK293 cells pre-incubated for 16 hrs followed by TNFalpha stimulation for 6 hrs by luciferase reporter gene assay. In kind it is cell-based. In outline:
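NFκB reporter HEK293 cells seeded at 30,000/well in assay medium without hygromycin B and allowed to reattach overnight at 37°C, 5% CO2. Compound dilutions added for 16 h (DMSO in untreated and cell-free controls). Mouse TNFα 5 ng/mL then added for 6 h. Cells lysed with one-step luciferase reagent about 15 min at room temperature, luminescence read. Non-linear regression; triplicate, mean ± SEM.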

Assay [7] deals with PBMC. Put plainly: Cytotoxicity against human PBMC after 3 days by MTT assay. In kind it is cell-based. The settings on record: 72 h. Put shortly: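 PBMCs from healthy volunteers cultured in IL-2-supplemented medium, seeded at 4×10^5–5×10^4 cells/well. Compounds added at final 2–100 µg/mL. Incubation 3 days at 37°C, humidified 5% CO2, then MTT read-out. IC50 is the concentration giving 50% viability, from dose-response curves. Triplicate, mean ± SEM.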

Assay [8] deals with COLO 205. Put plainly: Induction of apoptosis in human COLO205 cells assessed as caspase-3 activation at 7.4 ug/ml by FLICA staining based method. The assay is classed as functional. In outline: (§2)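 COLO-205 cells exposed under the annexin assay conditions (24 h; camptothecin and DMSO controls). Cells harvested and stained with fluorescent labelled inhibitors of caspases (FLICA) for active caspase 3/7, scored as % positive cells. Triplicate.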

The test system of assay [9] is COLO 205. Put plainly: Induction of apoptosis in human COLO205 cells at 7.4 ug/ml after 24 hrs by propidium iodide and annexin V staining method (reference value: 14.3%). In kind it is functional.
Assay [10] deals with COLO 205. Kind of assay: Induction of apoptosis in human COLO205 cells assessed as caspase-3 activation at 46 ug/ml by FLICA staining based method. In kind it is functional. Put shortly: as §2
The subject of assay [11] is COLO 205. Put plainly: Induction of apoptosis in human COLO205 cells at 46 ug/ml after 24 hrs by propidium iodide and annexin V staining method (reference value: 14.3%). The assay is classed as functional.
In assay [12] the target is T1, DNA topoisomerase 1 (Homo sapiens) (UniProt P11387).
T1 sequence (whole entry): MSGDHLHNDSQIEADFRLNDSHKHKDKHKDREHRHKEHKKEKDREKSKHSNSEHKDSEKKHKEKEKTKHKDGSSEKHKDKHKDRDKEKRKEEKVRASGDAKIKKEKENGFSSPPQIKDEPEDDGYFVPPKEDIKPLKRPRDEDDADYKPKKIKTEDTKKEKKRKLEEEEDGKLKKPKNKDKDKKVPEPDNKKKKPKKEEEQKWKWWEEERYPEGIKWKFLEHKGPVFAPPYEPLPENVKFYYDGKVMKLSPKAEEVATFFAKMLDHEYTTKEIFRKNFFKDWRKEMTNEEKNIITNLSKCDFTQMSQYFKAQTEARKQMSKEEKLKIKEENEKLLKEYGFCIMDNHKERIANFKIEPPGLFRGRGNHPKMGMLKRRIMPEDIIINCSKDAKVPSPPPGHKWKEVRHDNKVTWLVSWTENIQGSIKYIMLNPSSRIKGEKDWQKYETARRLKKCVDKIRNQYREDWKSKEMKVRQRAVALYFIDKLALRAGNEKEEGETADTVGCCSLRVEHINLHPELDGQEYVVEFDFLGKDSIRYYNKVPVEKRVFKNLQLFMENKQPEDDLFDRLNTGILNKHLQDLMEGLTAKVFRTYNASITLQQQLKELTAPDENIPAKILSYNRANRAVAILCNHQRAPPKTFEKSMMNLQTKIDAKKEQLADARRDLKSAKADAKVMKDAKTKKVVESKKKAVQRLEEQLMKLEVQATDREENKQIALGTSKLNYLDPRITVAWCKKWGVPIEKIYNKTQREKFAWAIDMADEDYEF
Put plainly: Inhibition of human DNA topoisomerase 1 using pHOT1 supercoiled DNA substrate incubated for 30 mins by ethidium bromide staining based gel electrophoresis method. Put shortly: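 Human DNA topoisomerase I kit with pHOT1 supercoiled DNA substrate. Compounds dissolved in 50% DMSO and tested at 10–1,500 μg/mL. Reactions run 30 min at 37°C, stopped with 10% SDS, then proteinase K 0.05 mg/mL for 15 min at 37°C. Products resolved on 1% agarose gel at 72V, stained with ethidium bromide 1 h, destained 30 min. Triplicate.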

Assay [13] deals with COLO 205. Kind of assay: Induction of mitochondrial membrane permeabilization in human COLO205 cells at 46 ug/ml by JC1 dye based staining method (reference value: 14%). The assay is classed as functional. Put shortly:
as §1

Chain of Nuclear factor NF-kappa-B complex (Homo sapiens) (P19838 whole entry, looked up): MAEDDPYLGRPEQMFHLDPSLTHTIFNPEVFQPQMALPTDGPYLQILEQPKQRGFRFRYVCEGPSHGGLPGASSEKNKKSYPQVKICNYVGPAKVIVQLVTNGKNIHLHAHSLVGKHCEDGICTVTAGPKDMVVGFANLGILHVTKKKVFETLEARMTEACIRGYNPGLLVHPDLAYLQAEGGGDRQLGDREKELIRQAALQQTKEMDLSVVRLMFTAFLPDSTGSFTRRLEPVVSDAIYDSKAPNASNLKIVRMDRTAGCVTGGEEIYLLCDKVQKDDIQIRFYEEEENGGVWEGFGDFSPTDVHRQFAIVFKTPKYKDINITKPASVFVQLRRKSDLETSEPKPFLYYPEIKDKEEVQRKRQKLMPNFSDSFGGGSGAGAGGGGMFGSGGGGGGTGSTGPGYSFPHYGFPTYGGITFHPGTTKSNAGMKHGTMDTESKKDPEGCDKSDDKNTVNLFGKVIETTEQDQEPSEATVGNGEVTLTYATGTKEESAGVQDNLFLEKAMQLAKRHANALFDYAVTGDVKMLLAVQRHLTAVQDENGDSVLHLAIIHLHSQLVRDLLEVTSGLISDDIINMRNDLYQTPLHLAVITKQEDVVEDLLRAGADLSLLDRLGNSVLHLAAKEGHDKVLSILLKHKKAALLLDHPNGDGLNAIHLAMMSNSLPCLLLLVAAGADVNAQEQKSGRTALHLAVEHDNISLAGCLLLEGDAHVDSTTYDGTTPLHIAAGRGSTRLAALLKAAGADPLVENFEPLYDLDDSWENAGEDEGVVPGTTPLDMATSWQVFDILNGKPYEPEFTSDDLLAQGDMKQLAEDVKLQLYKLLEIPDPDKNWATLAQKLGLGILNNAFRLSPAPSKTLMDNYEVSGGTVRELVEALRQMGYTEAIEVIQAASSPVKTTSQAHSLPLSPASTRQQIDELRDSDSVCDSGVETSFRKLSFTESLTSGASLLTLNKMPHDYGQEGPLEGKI
Chain of Nuclear factor NF-kappa-B complex (Homo sapiens) (Q00653 whole entry, looked up): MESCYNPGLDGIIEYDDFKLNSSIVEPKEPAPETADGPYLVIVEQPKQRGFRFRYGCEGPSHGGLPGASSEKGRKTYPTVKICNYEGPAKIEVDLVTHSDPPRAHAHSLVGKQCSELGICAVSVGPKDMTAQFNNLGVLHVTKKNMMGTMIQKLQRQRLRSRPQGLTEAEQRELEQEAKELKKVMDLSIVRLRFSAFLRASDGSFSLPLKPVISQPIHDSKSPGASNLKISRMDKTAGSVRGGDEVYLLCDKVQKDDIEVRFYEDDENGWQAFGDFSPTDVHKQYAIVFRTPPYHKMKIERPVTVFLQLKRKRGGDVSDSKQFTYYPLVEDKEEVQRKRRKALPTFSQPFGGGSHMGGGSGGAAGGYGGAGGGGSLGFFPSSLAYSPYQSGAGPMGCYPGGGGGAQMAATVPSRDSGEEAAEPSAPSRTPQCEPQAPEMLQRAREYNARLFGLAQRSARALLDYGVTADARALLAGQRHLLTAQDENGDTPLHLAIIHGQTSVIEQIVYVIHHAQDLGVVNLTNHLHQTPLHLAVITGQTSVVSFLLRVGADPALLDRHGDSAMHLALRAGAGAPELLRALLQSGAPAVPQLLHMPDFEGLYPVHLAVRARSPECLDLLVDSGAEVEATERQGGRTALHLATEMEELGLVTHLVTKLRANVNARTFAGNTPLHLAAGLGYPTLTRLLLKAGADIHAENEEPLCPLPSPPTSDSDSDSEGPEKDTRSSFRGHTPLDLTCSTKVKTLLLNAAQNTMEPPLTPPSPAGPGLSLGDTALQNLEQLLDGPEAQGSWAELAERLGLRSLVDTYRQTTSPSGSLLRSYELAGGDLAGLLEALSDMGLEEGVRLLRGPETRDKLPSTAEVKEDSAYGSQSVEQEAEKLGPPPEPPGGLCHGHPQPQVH
Chain of Nuclear factor NF-kappa-B complex (Homo sapiens) (Q04206 whole entry, looked up): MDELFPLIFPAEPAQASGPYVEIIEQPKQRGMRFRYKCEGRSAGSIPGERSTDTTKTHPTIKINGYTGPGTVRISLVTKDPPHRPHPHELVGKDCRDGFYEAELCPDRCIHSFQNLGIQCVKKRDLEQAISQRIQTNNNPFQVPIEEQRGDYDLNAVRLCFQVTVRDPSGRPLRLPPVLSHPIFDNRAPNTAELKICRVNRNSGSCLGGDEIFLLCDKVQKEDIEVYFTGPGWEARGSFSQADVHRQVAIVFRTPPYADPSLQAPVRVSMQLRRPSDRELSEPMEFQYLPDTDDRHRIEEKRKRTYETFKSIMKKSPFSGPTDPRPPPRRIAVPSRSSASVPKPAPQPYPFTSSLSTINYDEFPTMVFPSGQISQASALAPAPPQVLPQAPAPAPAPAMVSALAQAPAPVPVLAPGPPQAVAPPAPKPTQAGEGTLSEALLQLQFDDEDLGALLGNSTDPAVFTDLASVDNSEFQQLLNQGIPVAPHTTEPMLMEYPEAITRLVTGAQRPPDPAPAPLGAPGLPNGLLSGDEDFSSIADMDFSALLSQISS

On to `CC[C@@]1(O)C(=O)OCc2c1cc1n(c2=O)Cc2cc3ccccc3nc2-1` [CAMPTOTHECIN], for which the Activity in [1] was found to be 29%; in [2] it was 48.5%; in [3], 30%.

The molecule `CCCCCCCCCCCCCCCC(=O)Oc1cc(/C=C/C(=O)/C=C/c2ccc(OC)c(OC(=O)CCCCCCCCCCCCCCC)c2)ccc1OC` had an IC50 in assay [4] of 70.5 µg/mL (≈ 87.8 µM).

Molecule `CCCCCCCCCCCCCCCC(=O)Oc1ccc(/C=C2\CCC/C(=C\c3ccc(OC(=O)CCCCCCCCCCCCCCC)c(OC)c3)C2=O)cc1OC` showed an IC50 in assay [4] of 139 µg/mL (≈ 165 µM).

Consider `CCCCCCCCCC(=O)Oc1cc(/C=C/C(=O)/C=C/c2ccc(OC)c(OC(=O)CCCCCCCCC)c2)ccc1OC`, for which it took 66 µg/mL (≈ 104 µM) to reach half-maximal inhibition in assay [4] (IC50).

With `CCCCCCCCCC(=O)Oc1ccc(/C=C/C(=O)/C=C/c2ccc(OC(=O)CCCCCCCCC)cc2)cc1`, the IC50 in assay [4] stood at 180 µg/mL (≈ 313 µM).

For `COc1cc(/C=C/C(=O)CC(=O)/C=C/c2ccc(O)c(OC)c2)ccc1O` [CURCUMIN], the Activity stood at 23% in [5], 23.3% in assay [8] and 27.5% in [9]. For the same molecule, in assay [6], the inhibition result was “Dose-dependent effect”. Moreover, the IC50 was 12.3 µg/mL (≈ 33.4 µM) in assay [7] and 26.8 µg/mL (≈ 72.7 µM) in assay [4].

With `CCCCCCCCCC(=O)Oc1cccc(/C=C/C(=O)/C=C/c2cccc(OC(=O)CCCCCCCCC)c2)c1`, in assay [6], the inhibition entry was “Dose-dependent effect”. Also, the Activity in assay [10] was determined as 19.5%; in assay [11], 27.5%; in assay [13] it was 68%. Moreover, the concentration for half-maximal inhibition (IC50) in assay [7] was determined as 35.9 µg/mL (≈ 62.5 µM); in [4], 22.5 µg/mL (≈ 39.1 µM). This molecule displayed an MIC in [12] of 50 µg/mL (≈ 87 µM).

`CCCCCCCCCCCCCCCC(=O)Oc1cccc(/C=C2\CCC/C(=C\c3cccc(OC(=O)CCCCCCCCCCCCCCC)c3)C2=O)c1`: the IC50 in [7] was found to be 36.3 µg/mL (≈ 46.3 µM); in assay [4] it was 29.3 µg/mL (≈ 37.4 µM). In addition, the MIC in assay [12] came to 250 µg/mL (≈ 319 µM).

In assay [4], `CCCCCCCCCCCCCCCC(=O)Oc1cccc(/C=C/C(=O)/C=C/c2cccc(OC(=O)CCCCCCCCCCCCCCC)c2)c1` had an IC50 of 113 µg/mL (≈ 152 µM).

For the molecule `CCCCCCCCCCCCCCCC(=O)Oc1ccc(/C=C/C(=O)/C=C/c2ccc(OC(=O)CCCCCCCCCCCCCCC)c(OC)c2)cc1OC`, the IC50 in assay [7] was determined as 40.6 µg/mL (≈ 50.5 µM); in assay [4], 56.1 µg/mL (≈ 69.8 µM). Moreover, the MIC in assay [12] was determined as 100 µg/mL (≈ 125 µM).

`CCCCCCCCCC(=O)Oc1ccc(/C=C/C(=O)/C=C/c2ccc(OC(=O)CCCCCCCCC)c(OC)c2)cc1OC` had an IC50 in [4] of 143 µg/mL (≈ 225 µM).

Consider `CCCCCCCCCCCCCCCC(=O)Oc1cc(/C=C2\CCC/C(=C\c3ccc(OC)c(OC(=O)CCCCCCCCCCCCCCC)c3)C2=O)ccc1OC`, for which it took 130 µg/mL (≈ 154 µM) to reach half-maximal inhibition in assay [4] (IC50).
